# ChEMBL document CHEMBL1126036, “Quinolone antibacterial agents. Synthesis and structure-activity relationships of a series of amino acid prodrugs of racemic and chiral 7-(3-amino-1-pyrrolidinyl)quinolones. Highly soluble quinolone prodrugs with in vivo pseudomonas activity” (J Med Chem, 1992)
# Assays:
# [1] = Solubility (in 0.1 N HCl); type: physicochemical; settings: read-out: S
# Method in brief: (§1)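 Solubility was measured either from HPLC peak areas at equilibrium or by a conventional weight-per-volume method. All solutions were held for 24 h before measurement.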
# [2] = Solubility (at pH 4); type: physicochemical; settings: buffer, read-out: S; method in brief: as §1
# [3] = Solubility (at pH 7.4); type: physicochemical; settings: buffer, read-out: S; method in brief: as §1
# Escherichia coli [4] = test: In vitro antibacterial activity against gram negative Escherichia coli Vogel.; type: functional
# Enterococcus faecalis = test: In vitro antibacterial activity against gram positive Enterococcus faecalis MGH-2.; type: functional
# [5] = molecular target: DNA gyrase (Escherichia coli) (UniProt P0AES6+P0AES4); test: In vitro concentration inhibiting DNA gyrase induced cleavage in Escherichia coli H560.; type: functional
# Method in brief: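 DNA gyrase test run as described in earlier work. The value is the drug concentration (µg/mL) needed to cause DNA cleavage.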
# Enterobacter cloacae = test: In vitro antibacterial activity against gram negative Enterobacter cloacae MA 2646.; type: functional
# Klebsiella pneumoniae = test: In vitro antibacterial activity against gram negative Klebsiella pneumoniae MGH-2.; type: functional
# Escherichia coli [6] = test: In vivo potency against acute systemic infection in mouse caused by Escherichia coli Vogel on oral administration by gavage.; type: functional; settings: read-out: PD50
# Method in brief: (§2)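 Acute systemic mouse infection. A single oral dose was given by gavage at the time of challenge. Potency is reported as the median protective dose (PD50, mg/kg), determined by earlier published methods.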
# Streptococcus pneumoniae [7] = test: In vivo potency against acute systemic infection in mouse caused by Streptococcus pneumoniae SV-1 on oral administration by gavage.; type: functional; settings: read-out: PD50; method in brief: as §2
# Streptococcus pneumoniae [8] = test: In vivo potency against acute systemic infection in mouse caused by Streptococcus pneumoniae SV-1 on subcutaneous injection.; type: functional; settings: sc, read-out: PD50
# Method in brief: (§3)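 Acute systemic mouse infection. A single subcutaneous dose was injected at the time of challenge. Potency is reported as the median protective dose (PD50, mg/kg), determined by earlier published methods.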
# Escherichia coli [9] = test: In vivo potency against acute systemic infection in mouse caused by Escherichia coli vogel on subcutaneous injection.; type: functional; settings: sc, read-out: PD50; method in brief: as §3
# Pseudomonas aeruginosa = test: In vitro antibacterial activity against gram negative Pseudomonas aeruginosa UI-18.; type: functional
# Providencia rettgeri = test: In vitro antibacterial activity against gram negative Providencia rettgeri M-1771.; type: functional
# Staphylococcus aureus [10] = test: In vitro antibacterial activity against gram positive Staphylococcus aureus H-228.; type: functional
# Streptococcus pyogenes = test: In vitro antibacterial activity against gram positive Streptococcus pyogenes C-203.; type: functional
# Staphylococcus aureus [11] = test: In vitro antibacterial activity against gram positive Staphylococcus aureus UC76.; type: functional
# Streptococcus pneumoniae [12] = test: In vitro antibacterial activity against gram positive Streptococcus pneumoniae SV-1.; type: functional
# [13] = Aqueous solubility; type: physicochemical; settings: water (aqueous); read-out: S; method in brief: as §1
# Mus musculus [14] = test: In vivo potency against acute systemic infection in mouse caused by Streptococcus pyogenes C-203 on oral administration by gavage; type: functional; settings: read-out: PD50; method in brief: as §2
# Mus musculus [15] = test: In vivo potency against acute systemic infection in mouse caused by Streptococcus pyogenes C-203 on subcutaneous injection; type: functional; settings: sc, read-out: PD50; method in brief: as §3
SMILES,solubility [1],solubility [2],solubility [3],MIC (Escherichia coli [4]),MIC (Enterococcus faecalis),Cleavage [5],MIC (Enterobacter cloacae),MIC (Klebsiella pneumoniae),ED50 (Escherichia coli [6]),ED50 (Streptococcus pneumoniae [7]),ED50 (Streptococcus pneumoniae [8]),ED50 (Escherichia coli [9]),MIC (Pseudomonas aeruginosa),MIC (Providencia rettgeri),MIC (Staphylococcus aureus [10]),MIC (Streptococcus pyogenes),MIC (Staphylococcus aureus [11]),MIC (Streptococcus pneumoniae [12]),solubility [13],also measured
Cl.N[C@@H](Cc1ccccc1)C(=O)NC1CCN(c2cc3c(cc2F)c(=O)c(C(=O)O)cn3C2CC2)C1.O (some centres undefined),9.2 mg/mL,66 mg/mL,0.3 mg/mL,0.8 µg/mL,0.4 µg/mL,25 µg/mL,0.8 µg/mL,3.1 µg/mL,5 mg/kg,> 50 mg/kg,5 mg/kg,1 mg/kg,6.3 µg/mL,3.1 µg/mL,0.8 µg/mL,0.4 µg/mL,0.2 µg/mL,0.4 µg/mL,44 mg/mL,
Cl.Nc1c(F)c(N2CC[C@H](N)C2)c(F)c2c1c(=O)c(C(=O)O)cn2C1CC1.O,0.25 mg/mL,2.3 mg/mL,0.05 mg/mL,0.003 µg/mL,0.025 µg/mL,0.1 µg/mL,0.003 µg/mL,0.013 µg/mL,1.2 mg/kg,10 mg/kg,6 mg/kg,0.4 mg/kg,0.025 µg/mL,0.025 µg/mL,0.006 µg/mL,0.013 µg/mL,0.003 µg/mL,0.006 µg/mL,2.5 mg/mL,ED50 (Mus musculus [14]): 18 mg/kg; ED50 (Mus musculus [15]): 5.5 mg/kg
Cl.N[C@@H](Cc1ccccc1)C(=O)NC1CCN(c2c(F)cc3c(=O)c(C(=O)O)cn(C4CC4)c3c2F)C1.O (some centres undefined),7.2 mg/mL,21 mg/mL,,0.8 µg/mL,25 µg/mL,7.5 µg/mL,1.6 µg/mL,1.6 µg/mL,5 mg/kg,,,1 mg/kg,25 µg/mL,3.1 µg/mL,3.1 µg/mL,> 25 µg/mL,1.6 µg/mL,> 25 µg/mL,31 mg/mL,
Cl.NCC(=O)NC1CCN(c2nc3c(cc2F)c(=O)c(C(=O)O)cn3C2CC2)C1.O (centres undefined),67 mg/mL,> 200 mg/mL,,0.2 µg/mL,0.8 µg/mL,2.5 µg/mL,0.4 µg/mL,0.4 µg/mL,,37 mg/kg,10 mg/kg,,3.1 µg/mL,0.8 µg/mL,1.6 µg/mL,0.1 µg/mL,0.4 µg/mL,0.8 µg/mL,> 200 mg/mL,
Cl.NCCCC[C@H](N)C(=O)NC1CCN(c2c(F)cc3c(=O)c(C(=O)O)cn(C4CC4)c3c2F)C1.O (some centres undefined),,,,6.3 µg/mL,6.3 µg/mL,,3.1 µg/mL,12.5 µg/mL,,,,,12.5 µg/mL,12.5 µg/mL,0.4 µg/mL,6.3 µg/mL,0.2 µg/mL,6.3 µg/mL,,
Cl.NCCCC[C@H](N)C(=O)NC1CCN(c2cc3c(cc2F)c(=O)c(C(=O)O)cn3C2CC2)C1.O (some centres undefined),69 mg/mL,> 100 mg/mL,0.11 mg/mL,12.5 µg/mL,> 25 µg/mL,,12.5 µg/mL,12.5 µg/mL,10 mg/kg,> 100 mg/kg,12 mg/kg,1 mg/kg,25 µg/mL,25 µg/mL,25 µg/mL,12.5 µg/mL,3.1 µg/mL,25 µg/mL,93 mg/mL,
C[C@H](N)C(=O)N[C@H]1CCN(c2c(F)cc3c(=O)c(C(=O)O)cn(C4CC4)c3c2F)C1.Cl.O,5.4 mg/mL,19 mg/mL,0.07 mg/mL,0.1 µg/mL,0.1 µg/mL,2.5 µg/mL,0.1 µg/mL,0.2 µg/mL,1 mg/kg,25 mg/kg,9 mg/kg,0.4 mg/kg,0.1 µg/mL,0.2 µg/mL,0.1 µg/mL,0.1 µg/mL,0.025 µg/mL,0.1 µg/mL,33 mg/mL,
